Here are results for two molecules from PubChem BioAssay AID623968 (The Scripps Research Institute Molecular Screening Center, 2012).

The IC50 is the concentration that inhibits the measured activity by half.

The source made the active and inactive calls.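 The calls were made as follows: active = compounds cutting HCV replicon RNA in liver cells with IC50 no higher than 50000 nM; inactive = the rest.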

The subject of this experiment is Huh 7.5 HCV Rluc replicon, HCV RNA qRT-PCR, 72 h. Kind of experiment: HCV replicon RNA level reduction, late-stage follow-up, orthogonal assay for HCV NS3 helicase inhibitor project, RT-PCR, Huh 7.5 Rluc replicon cells (AID 623968). A digest of the protocol:
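Assay system: Huh 7.5 human hepatoma cells carrying HCV Rluc replicon / Times: 72 h treatment at 37 °C / Technique: TaqMan qRT-PCR targeting HCV 5'UTR / Evaluation: IC50 from fitted curve of rRNA-normalized HCV RNA versus DMSO / Benchmarks: DMSO vehicle-treated cells as reference sample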
(Replicon systems follow genome replication, usually without infectious particles.)

For the molecule `Cc1ccc2nc(-c3ccc4nc(-c5ccc(NC(=O)c6cccc(Cl)c6)cc5)sc4c3)sc2c1S(=O)(=O)O`, the IC50 was > 25 µM (inactive).

As for `Cc1ccc2nc(-c3ccc4nc(-c5ccc(NC(=O)c6cc(C(F)(F)F)cc(C(F)(F)F)c6)cc5)sc4c3)sc2c1S(=O)(=O)O`, the concentration for half-maximal inhibition (IC50) was 5 µM.
